Measured values: ChEMBL document CHEMBL1135629, “The effect of exchanging various substituents at the 2-position of 2-methoxyestradiol on cytotoxicity in human cancer cell cultures and inhibition of tubulin polymerization” (J Med Chem, 2002)

How the values were obtained:
Homo sapiens [1] = organism: Homo sapiens; test: Cytotoxicity against the cancer cell lines lung HOP-62; format: functional
Method in brief: (§1)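 Human tumor cell line panel (about 55 lines) exposed to compound across 10^-4 to 10^-8 M. GI50 is the concentration giving 50% growth inhibition; values outside the range are set to the range limits.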

Homo sapiens [2] = organism: Homo sapiens; test: Cytotoxicity against the cancer cell lines ovarian OVCAR-3; format: functional; method in brief: as §1
Homo sapiens [3] = organism: Homo sapiens; test: Cytotoxicity against the cancer cell lines prostate DU-145; format: functional; method in brief: as §1
Homo sapiens [4] = organism: Homo sapiens; test: Cytotoxicity against the cancer cell lines CNS SF-539; format: functional; method in brief: as §1
Homo sapiens [5] = organism: Homo sapiens; test: Cytotoxicity against the cancer cell lines renal SN12C; format: functional; method in brief: as §1
Homo sapiens [6] = organism: Homo sapiens; test: Cytotoxicity against the cancer cell lines colon HCT116; format: functional; method in brief: as §1
Homo sapiens [7] = organism: Homo sapiens; test: Cytotoxicity against the cancer cell lines breast MDA-MB-435; format: functional; method in brief: as §1
Tubulin = Tubulin (Bos taurus, UniProt Q6B856+Q862L2+Q862F3); test: Inhibition of tubulin polymerization measured at 12 uM tubulin concentration.; format: protein assay
Method in brief: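 Bovine brain tubulin, electrophoretically homogeneous, at 1.2 mg/mL (12 μM), preincubated at 26 °C with varying compound concentrations (up to 40 μM), then chilled on ice before GTP was added. Polymerization at 26 °C followed by turbidity at 350 nm, with extent read at 20 min. IC50 determined graphically from at least two independent assays.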

Homo sapiens [8] = organism: Homo sapiens; test: Cytotoxicity against the cancer cell lines melanoma UACC-62; format: functional; method in brief: as §1

## CC#Cc1cc2c(cc1O)CC[C@@H]1[C@@H]2CC[C@]2(C)[C@@H](O)CC[C@@H]12
Homo sapiens [1]
  GI50: 1.7 µM
Homo sapiens [2]
  GI50: 0.34 µM
Homo sapiens [3]
  GI50: 3.6 µM
Homo sapiens [4]
  GI50: 0.95 µM
Homo sapiens [5]
  GI50: 6.9 µM
Homo sapiens [6]
  GI50: 0.48 µM
Homo sapiens [7]
  GI50: 0.13 µM
Tubulin
  IC50: 4.9 µM
Homo sapiens [8]
  GI50: 0.5 µM

## C[C@]12CC[C@@H]3c4cc(C#N)c(O)cc4CC[C@H]3[C@@H]1CC[C@@H]2O
Homo sapiens [1]
  GI50: 56 µM
Homo sapiens [2]
  GI50: > 100 µM
Homo sapiens [3]
  GI50: 34 µM
Homo sapiens [4]
  GI50: > 100 µM
Homo sapiens [5]
  GI50: 48 µM
Homo sapiens [6]
  GI50: > 100 µM
Homo sapiens [7]
  GI50: > 100 µM
Tubulin
  IC50: > 40 µM
Homo sapiens [8]
  GI50: 6.1 µM

## C#Cc1cc2c(cc1O)CC[C@@H]1[C@@H]2CC[C@]2(C)[C@@H](O)CC[C@@H]12
Homo sapiens [1]
  GI50: 6.2 µM
Homo sapiens [2]
  GI50: 3.8 µM
Homo sapiens [3]
  GI50: 10 µM
Homo sapiens [4]
  GI50: 2.3 µM
Homo sapiens [5]
  GI50: 6.4 µM
Homo sapiens [6]
  GI50: 3.9 µM
Homo sapiens [7]
  GI50: 2.2 µM
Tubulin
  IC50: 13 µM
Homo sapiens [8]
  GI50: 4.8 µM

## C[C@]12CC[C@@H]3c4cc(/C=N/CCO)c(O)cc4CC[C@H]3[C@@H]1CC[C@@H]2O
Homo sapiens [1]
  GI50: 23 µM
Homo sapiens [2]
  GI50: 19 µM
Homo sapiens [3]
  GI50: 20 µM
Homo sapiens [4]
  GI50: 13 µM
Homo sapiens [5]
  GI50: 18 µM
Homo sapiens [6]
  GI50: 11 µM
Homo sapiens [7]
  GI50: 17 µM
Tubulin
  IC50: > 40 µM
Homo sapiens [8]
  GI50: 16 µM

## C[C@]12CC[C@@H]3c4cc(C#Cc5ccccc5)c(O)cc4CC[C@H]3[C@@H]1CC[C@@H]2O
Homo sapiens [1]
  GI50: 14 µM
Homo sapiens [2]
  GI50: 14 µM
Homo sapiens [3]
  GI50: 16 µM
Homo sapiens [4]
  GI50: 16 µM
Homo sapiens [5]
  GI50: 11 µM
Homo sapiens [6]
  GI50: 14 µM
Homo sapiens [7]
  GI50: 16 µM
Tubulin
  IC50: > 40 µM
Homo sapiens [8]
  GI50: 12 µM

## COc1cc(/C=C/c2cc3c(cc2O)CC[C@@H]2[C@@H]3CC[C@]3(C)[C@@H](O)CC[C@@H]23)cc(OC)c1OC
Homo sapiens [1]
  GI50: 3.6 µM
Homo sapiens [2]
  GI50: 3.2 µM
Homo sapiens [3]
  GI50: 2.8 µM
Homo sapiens [4]
  GI50: 2 µM
Homo sapiens [5]
  GI50: 2.4 µM
Homo sapiens [6]
  GI50: 3.2 µM
Homo sapiens [7]
  GI50: 4.4 µM
Tubulin
  IC50: > 40 µM
Homo sapiens [8]
  GI50: 2.7 µM

## CN(C)CC/N=C/c1cc2c(cc1O)CC[C@@H]1[C@@H]2CC[C@]2(C)[C@@H](O)CC[C@@H]12
Homo sapiens [1]
  GI50: 19 µM
Homo sapiens [2]
  GI50: 21 µM
Homo sapiens [3]
  GI50: 22 µM
Homo sapiens [4]
  GI50: 22 µM
Homo sapiens [5]
  GI50: 22 µM
Homo sapiens [6]
  GI50: 15 µM
Homo sapiens [7]
  GI50: 19 µM
Tubulin
  IC50: > 40 µM
Homo sapiens [8]
  GI50: 17 µM

## C[C@]12CC[C@@H]3c4cc(/C=C/CO)c(O)cc4CC[C@H]3[C@@H]1CC[C@@H]2O
Homo sapiens [1]
  GI50: 5.5 µM
Homo sapiens [2]
  GI50: 5.3 µM
Homo sapiens [3]
  GI50: 0.9 µM
Homo sapiens [4]
  GI50: 0.25 µM
Homo sapiens [5]
  GI50: 6.2 µM
Homo sapiens [6]
  GI50: 0.47 µM
Homo sapiens [7]
  GI50: 0.052 µM
Tubulin
  IC50: 6.3 µM
Homo sapiens [8]
  GI50: 0.47 µM

## COc1cc2c(cc1O)CC[C@@H]1[C@@H]2CC[C@]2(C)[C@@H](O)CC[C@@H]12 [2-METHOXYESTRADIOL]
Homo sapiens [1]
  GI50: 0.7 µM
Homo sapiens [2]
  GI50: 0.21 µM
Homo sapiens [3]
  GI50: 1.8 µM
Homo sapiens [4]
  GI50: 0.32 µM
Homo sapiens [5]
  GI50: 0.95 µM
Homo sapiens [6]
  GI50: 0.47 µM
Homo sapiens [7]
  GI50: 0.08 µM
Tubulin
  IC50: 4.7 µM
Homo sapiens [8]
  GI50: 0.36 µM

## C[C@]12CC[C@@H]3c4cc(OCCO)c(O)cc4CC[C@H]3[C@@H]1CC[C@@H]2O
Homo sapiens [1]
  GI50: 18 µM
Homo sapiens [2]
  GI50: 8.7 µM
Homo sapiens [3]
  GI50: 16 µM
Homo sapiens [4]
  GI50: 11 µM
Homo sapiens [5]
  GI50: 19 µM
Homo sapiens [6]
  GI50: 15 µM
Homo sapiens [7]
  GI50: 16 µM
Tubulin
  IC50: 9.6 µM
Homo sapiens [8]
  GI50: 13 µM
